GALR2 agonist: activates the human galanin receptor 2. O43603. GALR2-expressing cells, agonist activation read-out. activation, % (concentration not given with the values). 140,000 compounds, 0.48% hits. AID 803; in the data active = activation above about 5%, passing the limit was not always enough;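 also: 0% = vehicle buffer wells and 100% = reference agonist at full effect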
Target sequence (O43603 whole entry, looked up): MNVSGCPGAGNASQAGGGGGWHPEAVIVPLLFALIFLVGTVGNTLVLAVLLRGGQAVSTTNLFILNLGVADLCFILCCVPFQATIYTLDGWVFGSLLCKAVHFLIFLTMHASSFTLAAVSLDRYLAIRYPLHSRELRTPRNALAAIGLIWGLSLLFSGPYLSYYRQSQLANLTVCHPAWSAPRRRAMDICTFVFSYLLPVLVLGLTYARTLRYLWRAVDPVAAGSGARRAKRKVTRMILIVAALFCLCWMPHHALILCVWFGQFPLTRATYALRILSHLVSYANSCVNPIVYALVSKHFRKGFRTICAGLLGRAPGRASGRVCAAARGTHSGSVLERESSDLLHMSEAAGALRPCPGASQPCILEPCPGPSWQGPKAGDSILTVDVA
GALR2 antag: blocks the human galanin receptor 2; AID 828; O43603; 140,000 compounds, 0.39% hits; GALR2-expressing cells, antagonist mode; inhibition, % at 4 µM; in the data active = inhibition above about 27%;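 also: cells stimulated with galanin 1-16 at roughly its EC80; 0% = agonist challenge control and 100% = basal control without agonist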
Rev-RRE block: inhibitors of HIV-1 Rev-RRE RNA interaction; P05866; Rev peptide-RRE RNA binding, FRET; inhibition, % at 8 µM; 97,000 compounds, 0.79% hits; AID 704;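 active = inhibition above the screen-wide mean plus 3 SD, cut at about 35% in these data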;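 also: 0% = median DMSO wells and 100% = median Neomycin B control wells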
Target sequence (P05866 whole entry, looked up): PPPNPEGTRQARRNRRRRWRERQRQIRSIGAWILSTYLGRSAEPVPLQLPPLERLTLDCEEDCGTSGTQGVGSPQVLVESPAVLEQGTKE
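Test system – labelled RRE RNA duplex and labelled Rev peptide · Reagent – labelled Rev peptide · Doses – one concentration, 8 µM nominal · Incubation – 5 + 15 min at 25 °C · Signal – FRET fluorescence readout · Read-out basis – % inhibition of FRET ratio versus controls · Control set – DMSO wells as 0% and neomycin B wells as 100% inhibition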
EphB4 antag: antagonists of human EphB4-ephrin-B2 interaction | P54760 | EphB4 LBD / TNYL-RAW-Alexa532 peptide, fluorescence polarization | inhibition, % at 7 µM | 97,000 compounds, 0.15% hits | AID 720;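 active = inhibition above the screen-wide mean inhibition plus 3 SD, cut at about 15% in these data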;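 also: 0% = DMSO wells and 100% = excess unlabeled TNYL-RAW peptide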
S1P2 antag: blocks the human S1P2 receptor | inhibition, % at 5 µM | cell-based S1P2 antagonist assay, inhibition at 5 uM | 97,000 compounds, 0.21% hits; in the data active = inhibition above about 45%;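 also: CRE beta-lactamase reporter cells expressing human S1P2 stimulated with S1P; 0% = agonist at EC80 alone and 100% = agonist plus reference antagonist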
S1P2 ag: S1P2 (human) receptor agonism | S1P2-expressing cell line, agonist reporter read-out | activation, % at 4.5 µM | 97,000 compounds, 0.46% hits | AID 729; in the data active = activation above about 16%;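 also: 0% = vehicle low control and 100% = maximal reference agonist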
* = called active by the depositor; · = not tested or not shown; [ ] = remark or other dose. A selection: hits, their analogues and other compounds. The true share with any hit is near 1.7%.

SMILES	GALR2 agonist	GALR2 antag	Rev-RRE block	EphB4 antag	S1P2 antag	S1P2 ag
CCn1c(O)c(C=Nc2ccc(N3CCOCC3)c(Br)c2)c(=O)n(CC)c1=S	-2.9	8.2	26.8	0.0	17.2	-5.8
CC1=C(C(=O)N2CCC3(CC2)OCCO3)C2(CCC(C)CC2)OC1=O (centres undefined)	-1.1	-12.3	4.3	19.7*	8.0	-2.4
CC(C)N1C(=O)/C(=C/C=C/c2ccco2)C(=O)N(Cc2ccco2)C1=O	-1.0	-8.9	52.8*	-5.2	-7.3	-3.6
Cc1cc(C)cc(-n2c(C)cc(/C=C3\C(=O)NC(=O)N(C)C3=O)c2C)c1	-1.6	-2.2	·	·	·	·
CCCCNC(=O)c1c(N)n(Cc2ccc3c(c2)OCO3)c2nc3ccccc3nc12	6.8*	-4.0	12.9	-1.0	-35.7	38.0*
CCCCCCn1c(N)c(C(=O)NCCN2CCOCC2)c2nc3ccccc3nc21	20.4*	-5.9	7.1	-2.3	-27.3	29.5*
CCCCn1c(NS(=O)(=O)c2ccc(C)cc2)c(C(=O)OCC)c2nc3ccccc3nc21	7.0*	-8.0	·	·	·	·
CC12CN3CN(C1)CC(c1ccccc1)(C3)C2=O	-1.2	-4.6	2.4	-1.9	0.9	-3.7
Nc1c(C(=O)NCc2ccco2)c2nc3ccccc3nc2n1CCN1CCOCC1	3.4	-21.2	14.7	4.2	-30.1	4.9
CCn1c(O)c(C(=O)CC2NCCc3ccccc32)c(=O)n(CC)c1=S (centres undefined)	-2.9	1.4	48.4*	-1.6	17.8	-4.1
CC1CCN2c3nc4ccccn4c(=O)c3CC3(C(=O)N(C)C(=O)N(C)C3=O)C2C1 (centres undefined)	-1.5	-8.1	9.1	6.7	-14.0	-3.6
CCOc1ccccc1-n1c(O)c(C=Nc2ccc(N(CC)CC)cc2)c(=O)[nH]c1=O	-0.6	10.9	·	·	·	·
Cc1ccnc(-n2c(C)cc(C=C3C(=O)N(C)C(=S)N(C)C3=O)c2C)c1	-2.1	1.1	51.9*	-5.0	7.2	-6.2
Cc1nn(Cc2ccc(Cl)cc2Cl)c(Cl)c1C(=O)Nc1ccc(OC(F)F)cc1	0.6	10.0	·	·	·	·
O=S(=O)(c1ccccc1)N1CC1c1ccccc1 (centres undefined)	0.9	7.5	·	·	·	·
O=C1NC(=O)N(c2ccccc2)C(=O)/C1=C/c1ccc(Sc2ccccc2)o1	-1.5	-6.4	20.2	-6.8	47.2*	0.2
O=c1cccc2n1CC1CC2CN(Cc2cccc(Cl)c2Cl)C1 (centres undefined)	-0.9	1.3	·	·	·	·
CC(C)OCCCNC(=O)c1c(N)n(CC2CCCO2)c2nc3ccccc3nc12 (centres undefined)	11.5*	-11.9	12.0	-1.2	-15.5	18.1*
O=C1CC(=O)N(c2ccc3c(c2)OCO3)C(=O)N1	-1.5	-3.1	15.5	0.9	-1.6	-2.9
Clc1cccc(Cl)c1CN1CCN(c2ccccc2)CC1	-1.7	6.2	2.5	0.3	-14.2	-3.0
CCOCCCn1c(N)c(C(=O)Nc2sc3c(c2C(=O)OC)CCCC3)c2nc3ccccc3nc21	0.0	3.4	48.7*	-5.0	17.6	0.6
O=C1NC(=O)N(c2cccc(Cl)c2)C(=O)/C1=C\c1ccc(Sc2nc3ccccc3[nH]2)o1	-1.4	3.9	·	·	·	·
Nc1c(C(=O)NCCCc2ccccc2)c2nc3ccccc3nc2n1Cc1cccs1	32.1*	-2.9	19.5	4.2	-62.6	83.7*
COc1ccc(/C=C2/C(=O)N(Cc3ccco3)C(=O)N(C(C)C)C2=O)cc1	-0.8	-4.1	·	·	·	·
COC(=O)C1=C(N)Oc2c(c(=O)oc3ccccc23)C1c1cccnc1 (centres undefined)	-1.5	-12.9	8.6	0.7	-3.6	-6.2
SMILES	GALR2 agonist	GALR2 antag	Rev-RRE block	EphB4 antag	S1P2 antag	S1P2 ag
Nc1c(C(=O)NCc2ccco2)c2nc3ccccc3nc2n1Cc1ccc(F)cc1	27.8*	-17.8	24.3	2.3	-50.6	48.0*
CCCCCn1c(N)c(C(=O)NCc2cccs2)c2nc3ccccc3nc21	1.8	-0.4	9.9	-2.6	-13.5	13.0
CCOc1ccc(N=Cc2c(O)n(C(C)(C)C)c(=O)[nH]c2=O)cc1	-3.1	9.5	6.1	-0.8	16.9	-7.2
CCCCCn1c(N)c(C(=O)NCCN2CCOCC2)c2nc3ccccc3nc21	5.7	-11.1	17.4	-4.4	-12.8	16.4*
CCCCOCCCn1c(N)c(C(=O)OCCOC)c2nc3ccccc3nc21	-1.1	6.0	0.8	-10.8	-15.4	-2.5
CCCCC12CNCC(C)(CNC1)C2=O	-0.7	1.4	6.4	-3.1	9.8	-6.0
CCCC(=O)NC(Oc1ccccc1Cl)C(Cl)(Cl)Cl (centres undefined)	-2.9	-3.4	-5.0	-2.0	-16.0	-1.3
Nc1c(C(=O)NCc2ccco2)c2nc3ccccc3nc2n1Cc1ccccc1	5.1*	6.7	·	·	·	·
CCN(CC)c1ccc(N=Cc2c(O)n(-c3ccccc3C)c(=O)[nH]c2=O)cc1	-2.2	-9.2	65.6*	-0.6	0.2	-4.6
CCCCCc1nc2ccccc2c(=O)n1-c1ccc(Cl)cc1[N+](=O)[O-]	-3.2	3.2	1.1	-2.2	-5.9	-1.6
Cc1c(C(=O)N2CCC3(CC2)OCCO3)oc2ccccc12	-2.3	7.9	-3.2	-1.8	2.1	-3.3
C=CCn1c(=O)c(C=Nc2cccc([N+](=O)[O-])c2)c(O)n(CCCC)c1=O	-1.5	-14.9	45.0*	3.7	15.1	-5.0
CNC(=O)OCCc1n(C)cc[n+]1C	0.0	-8.0	·	·	·	·
CCOCCCNC(=O)CN1C2CCC1CC(O)(c1ccc(OC)cc1)C2 (centres undefined)	-2.5	7.6	5.3	3.7	20.5	-6.4
COCCCn1c(N)c(C(=O)NCCC(C)C)c2nc3ccccc3nc21	33.1*	-14.9	6.0	-1.0	-31.0	28.6*
O=C1NC(=O)N(c2ccc3c(c2)OCO3)C(=O)/C1=C/c1ccc(N2CCCCC2)o1	-1.1	-10.8	124.3*[fluorescence artefact?]	-3.2	-0.8	-3.0
O=C(Nc1ccc(Cl)cc1)Nc1nccs1	0.3	14.2	11.3	1.9	13.1	52.8*
CCN1/C(=C\C=C\C2=[N+](CC)c3ccccc3C2(C)C)C(C)(C)c2ccccc21	2.5	-9.5	57.1*[fluorescence artefact?]	-87.9	105.7*	-5.0
CN1C(=O)C(=Cc2ccc(N3CCCCC3)o2)C(=O)N(C)C1=S	1.4	5.9	120.5*[fluorescence artefact?]	-3.0	-6.6	-2.8
Cc1cccn2c(=O)c3c(nc12)N1CCC(Cc2ccccc2)CC1C1(C3)C(=O)N(C)C(=O)N(C)C1=O (centres undefined)	1.9	-8.9	7.8	-7.3	4.3	17.4*
O=C(O)[C@H]1C[C@@H]1[C@H](NP(=O)(c1ccccc1)c1ccccc1)c1ccccc1	-1.8	-10.6	·	·	·	·
CCCCn1c(N)c(C(=O)NCc2cccs2)c2nc3ccccc3nc21	35.6*	-10.9	12.1	2.0	-2.6	18.3*
CCn1c(O)c(C=Nc2ccc(N3CCOCC3)cc2)c(=O)n(CC)c1=S	-2.0	-0.9	97.8*[fluorescence artefact?]	16.0*	26.1	-10.8

Screening results from PubChem BioAssay.
